Measured values published in ChEMBL document CHEMBL1145502, “Roxithromycin favorably modifies the initial phase of resistance against infection with macrolide-resistant Streptococcus pneumoniae in a murine pneumonia model” (Antimicrob Agents Chemother, 2007).
Converted amounts (≈) assume the structure as drawn. The source made the active and inactive calls. The calls are words filed in the database; no cut-off is given here.

What was measured:
Streptococcus pneumoniae [1] = test: Antimicrobial activity against Streptococcus pneumoniae NMU112 infected in po dosed CBA/J mouse blood assessed as number of colony forming units after 7 days relative to control; assay type: functional
Outline: (§1)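 CBA/J mice (28–30 g) dosed by oral gavage twice daily for 3 days, saline as control. Infected 24 h after the last dose with 5 × 10⁴ CFU via the oropharynx under light ketamine/xylazine anesthesia. Blood, lung homogenate and pooled BALF supernatant were plated on agar with 200 μg/ml ERY and incubated about 24 h at 37°C for CFU. Three mice per group per time point, three experiments.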

Streptococcus pneumoniae [2] = test: Antimicrobial activity against drug-resistant Streptococcus pneumoniae NMU112 infected CBA/J mouse assessed as animal survival at 1.25 mg/kg, po; assay type: functional, organism-based; set-up: dose 1.25 mg/kg
Outline: (§2)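 Male CBA/J mice, 3-4 weeks old, 28-30 g. Macrolide given by oral gavage in saline for 3 days; RXM, ERY and CLR twice daily at 12-h intervals, AZM once daily. Saline controls. 24 h after the last dose, mice were infected intratracheally with 5 × 10⁴ CFU NMU112 (erm(B)/mef(A)). Kaplan-Meier survival and median survival time, log rank test; 10 mice per group per experiment.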

Plasma [3] = test: Drug level in Streptococcus pneumoniae NMU112 infected CBA/J mouse plasma at 5 mg/kg/day, po after 48 hrs; assay type: ADME, organism-based; set-up: route oral; conditions: in vivo
Outline: (§3)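 Oral gavage at 5 mg/kg/day (0.075 mg twice daily, six doses). Plasma and PBS lung homogenates were taken 24, 48 and 72 h after the last dose. Assayed by HPLC-electrochemical detection with an erythromycin internal standard; linear ranges 0.15–10.5 (plasma) and 0.4–11.8 μg/ml (lung). Five mice per time point; mean ± SD.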

Streptococcus pneumoniae [4] = test: Reduction of pneumococcal surface protein A in Streptococcus pneumoniae NMU112 infected CBA/J mouse lung lysates after 48 hrs by Western blot relative to control; assay type: functional, organism-based
Outline: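 Left-lung Triton X extract (1 mg protein) immunoprecipitated with anti-PspA on protein G beads, then run on SDS-12% PAGE and Western blotted. Densitometry given as % of control. Three mice per group per time point.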

Streptococcus pneumoniae [5] = test: Reduction of pneumolysin production in Streptococcus pneumoniae NMU112 lysates at 5 ug/mL after 12 hrs by Western blot relative to control; assay type: functional, organism-based
Outline: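 NMU112 at 5 × 10⁷ CFU/ml in THY cultured with macrolide at 37°C for 12 h, then whole-cell sonicated lysates run on SDS-PAGE and immunoblotted for pneumolysin. Band densitometry as mean % of drug-free culture; two cultures per dose per experiment, three experiments.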

Streptococcus pneumoniae [6] = test: Antimicrobial activity against drug-resistant Streptococcus pneumoniae NMU112 infected CBA/J mouse assessed as median survival time at 7.5 mg/kg, po relative to control; assay type: functional; outline: as §2
Streptococcus pneumoniae [7] = test: Reduction in Streptococcus pneumoniae NMU112 infection-induced elevation in keratinocyte-derived chemokine level in po dosed CBA/J mouse lung after 12 hrs by sandwich ELISA relative to control; assay type: functional, organism-based
Outline: (§4)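 Lung homogenate in lysis buffer with protease inhibitors, 30 min on ice, spun 12,000 × g 20 min at 4°C. KC or MCP-1 measured by sandwich ELISA, detection limit 2 pg/ml. Three mice per group per time point after infection with 5 × 10⁴ CFU, each sample in triplicate, two experiments.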

Streptococcus pneumoniae [8] = test: Antimicrobial activity against drug-resistant Streptococcus pneumoniae NMU112 infected CBA/J mouse assessed as median survival time at 10 mg/kg, po relative to control; assay type: functional; outline: as §2
Streptococcus pneumoniae [9] = test: Inhibition of pneumococcal surface protein A production in Streptococcus pneumoniae NMU112 lysates at 5 ug/mL after 12 hrs by Western blot relative to control; assay type: functional, organism-based
Outline: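 Strain NMU112 (5 × 10⁷ CFU/ml in THY) cultured 12 h at 37°C with drug. Sonicated whole-cell lysates run on SDS-PAGE and Western blotted; bands measured by densitometry as % of drug-free culture. Two cultures per dose, three experiments (n = 5–6).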

Streptococcus pneumoniae [10] = test: Reduction in Streptococcus pneumoniae NMU112 infection-induced elevation in keratinocyte-derived chemokine level in po dosed CBA/J mouse bronchoalveolar lavage fluid after 8 hrs by sandwich ELISA relative to control; assay type: functional, organism-based; conditions: Lung
Streptococcus pneumoniae [11] = test: Inhibition of Streptococcus pneumoniae NMU112 induced MMP7 expression level in po dosed CBA/J mouse assessed as decrease in caseinolytic activity after 6 to 48 hrs relative to control; assay type: functional, organism-based
Outline: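 Casein zymography on lung extract (100 μg protein) in 4–16% casein gels. The 19-kDa mature MMP-7 lysis band was scanned by densitometry and expressed as % of infected controls. Five to six mice per time point, three experiments.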

Mus musculus [12] = species: Mus musculus; test: Reduction of MMP7 expression level in UV rays killed Streptococcus pneumoniae NMU112 infected CBA/J mouse bronchoalveolar lavage fluid relative to control; assay type: functional, organism-based; conditions: Lung
Streptococcus pneumoniae [13] = test: Inhibition of Streptococcus pneumoniae NMU112 infection-induced polymorphonuclear leukocytes infiltration in CBA/J mouse lung assessed as MPO activity after 12 hrs relative to control; assay type: functional, organism-based
Outline: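 Lungs (n = 4 per group per time point) removed after blood collection, weighed and frozen, then assayed with an MPO kit. Activity given as units per mg protein.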

Mus musculus [14] = species: Mus musculus; test: Reduction of polymorphonuclear leukocytes in UV rays killed Streptococcus pneumoniae NMU112 infected CBA/J mouse bronchoalveolar lavage fluid relative to control; assay type: functional, organism-based; conditions: Lung
Streptococcus pneumoniae [15] = test: Antimicrobial activity against Streptococcus pneumoniae NMU112 infected in po dosed CBA/J mouse lungs assessed as reduction in number of colony forming units after 24 to 48 hr relative to control; assay type: functional, organism-based; outline: as §1
Streptococcus pneumoniae [16] = test: Increase in Streptococcus pneumoniae NMU112 infection-induced reduction in MCP1 level in po dosed CBA/J mouse lung by sandwich ELISA relative to control
Streptococcus pneumoniae [17] = test: Antimicrobial activity against Streptococcus pneumoniae NMU112 infected in po dosed CBA/J mouse bronchoalveolar lavage fluid assessed as reduction in number of colony forming units after 24 to 48 hrs relative to control; assay type: functional, organism-based; conditions: Lung; outline: as §1
Streptococcus pneumoniae [18] = test: Reduction of pneumolysin production in Streptococcus pneumoniae NMU112 infected CBA/J mouse lung lysates after 48 hrs of infection by Western blot relative to control; assay type: functional, organism-based
Outline: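 Left lungs (n, 3 per group per time point) homogenised in Tris-HCl pH 7.5 with NaCl and Triton X, then centrifuged. Extract (1 mg protein) immunoprecipitated with anti-PLY on protein G beads, run on SDS-12% PAGE and blotted. Band densitometry expressed as % of control mice after oral pretreatment and intratracheal NMU112 infection.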

Lung [19] = test: Drug level in Streptococcus pneumoniae NMU112 infected CBA/J mouse lung tissue at 5 mg/kg/day, po after 72 hrs; assay type: ADME, organism-based; set-up: route oral; conditions: in vivo; outline: as §3
Streptococcus pneumoniae [20] = test: Antimicrobial activity against Streptococcus pneumoniae NMUP45 infected CBA/J mouse assessed as animal survival at => 5 mg/kg, po relative to control; assay type: functional, organism-based; set-up: dose 5 mg/kg
Lung [21] = test: Drug level in Streptococcus pneumoniae NMU112 infected CBA/J mouse lung tissue at 5 mg/kg/day, po after 24 hrs; assay type: ADME, organism-based; set-up: route oral; conditions: in vivo; outline: as §3
Streptococcus pneumoniae [22] = test: Antimicrobial activity against Streptococcus pneumoniae NMUP45; assay type: functional
Outline: (§5)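 Broth microdilution MIC (NCCLS method) in Mueller-Hinton broth with 3% lysed horse blood; clinical isolates NMU605 (serotype 3) and NMUP45 (serotype 4).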

Plasma [23] = test: Drug level in Streptococcus pneumoniae NMU112 infected CBA/J mouse plasma at 5 mg/kg/day, po after 72 hrs; assay type: ADME, organism-based; set-up: route oral; conditions: in vivo; outline: as §3
Streptococcus pneumoniae [24] = test: Increase in Streptococcus pneumoniae NMU112 infection-induced reduction in MCP1 level in po dosed CBA/J mouse lung after 12 to 36 hrs by sandwich ELISA relative to control; assay type: functional, organism-based; outline: as §4
Lung [25] = test: Drug level in Streptococcus pneumoniae NMU112 infected CBA/J mouse lung tissue at 5 mg/kg/day, po after 48 hrs; assay type: ADME, organism-based; set-up: route oral; conditions: in vivo; outline: as §3
Streptococcus pneumoniae [26] = test: Antimicrobial activity against Streptococcus pneumoniae NMU112; assay type: functional
Outline: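 Broth microdilution MIC per NCCLS in Mueller-Hinton broth with 3% lysed horse blood.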

Streptococcus pneumoniae [27] = test: Antimicrobial activity against drug-resistant Streptococcus pneumoniae NMU112 infected CBA/J mouse assessed as median survival time at 5 mg/kg, po relative to control; assay type: functional; outline: as §2
Streptococcus pneumoniae [28] = test: Antimicrobial activity against Streptococcus pneumoniae NMU605; assay type: functional; outline: as §5
Streptococcus pneumoniae [29] = test: Reduction in Streptococcus pneumoniae NMU112 infection induced elevation in syndecan-1 shedding in po dosed CBA/J mouse bronchoalveolar lavage fluid relative to control; assay type: functional, organism-based; conditions: Lung
Outline: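 Syndecan-1 ectodomains in 100 μl BALF measured by sandwich ELISA: 281-2 capture antibody, biotinylated 281-2 detection, streptavidin-HRP/TMB, read at 450 nm. Range 2.5–245 ng/ml. Three mice per time point, triplicate, three experiments.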

Streptococcus pneumoniae [30] = test: Antimicrobial activity against Streptococcus pneumoniae NMU112 infected in po dosed CBA/J mouse blood assessed as number of colony forming units after 6 days relative to control; assay type: functional; outline: as §1
Streptococcus pneumoniae [31] = test: Antimicrobial activity against Streptococcus pneumoniae NMU112 infected in po dosed CBA/J mouse blood assessed as number of colony forming units after 5 days relative to control; assay type: functional; outline: as §1
Plasma [32] = test: Drug level in Streptococcus pneumoniae NMU112 infected CBA/J mouse plasma at 5 mg/kg/day, po after 24 hrs; assay type: ADME, organism-based; set-up: route oral; conditions: in vivo; outline: as §3
Streptococcus pneumoniae [33] = test: Antimicrobial activity against Streptococcus pneumoniae NMU112 infected in po dosed CBA/J mouse blood assessed as number of colony forming units after 4 days relative to control; assay type: functional; outline: as §1
Streptococcus pneumoniae [34] = test: Antimicrobial activity against Streptococcus pneumoniae NMU605 infected CBA/J mouse assessed as animal survival at => 2.5 mg/kg, po relative to control; assay type: functional, organism-based; set-up: dose 2.5 mg/kg

SMILES: CC[C@H]1OC(=O)[C@H](C)[C@@H](O[C@H]2C[C@@](C)(OC)[C@@H](O)[C@H](C)O2)[C@H](C)[C@@H](O[C@@H]2O[C@H](C)C[C@H](N(C)C)[C@H]2O)[C@](C)(O)C[C@@H](C)/C(=N\OCOCCOC)[C@H](C)[C@@H](O)[C@]1(C)O [ROXITHROMYCIN]
- log10CFU/ml (Streptococcus pneumoniae [1]): >=5.11
- Activity (Streptococcus pneumoniae [2]): inactive
- Concn (Plasma [3]): 1360 ng/mL
- Activity (Streptococcus pneumoniae [4]): Active
- Activity (Streptococcus pneumoniae [5]): inactive
- MST (Streptococcus pneumoniae [6]): 6.3 days
- Activity (Streptococcus pneumoniae [7]): Active
- MST (Streptococcus pneumoniae [8]): 6.6 days
- Activity (Streptococcus pneumoniae [9]): inactive
- Activity (Streptococcus pneumoniae [10]): Active
- Activity (Streptococcus pneumoniae [11]): Active
- Activity (Mus musculus [12]): Active
- Activity (Streptococcus pneumoniae [13]): Active
- Activity (Mus musculus [14]): Active
- Activity (Streptococcus pneumoniae [15]): Active
- Activity (Streptococcus pneumoniae [16]): Active
- Activity (Streptococcus pneumoniae [17]): Active
- Activity (Streptococcus pneumoniae [18]): Active
- Concn (Lung [19]): 650 ng/mL
- Activity (Streptococcus pneumoniae [20]): Active
- Concn (Lung [21]): 5220 ng/mL
- MIC (Streptococcus pneumoniae [22]): 4 µg/mL (≈ 4.78 µM)
- Concn (Plasma [23]): 540 ng/mL
- Activity (Streptococcus pneumoniae [24]): Active
- Concn (Lung [25]): 2870 ng/mL
- MIC (Streptococcus pneumoniae [26]): ≥ 256 µg/mL
- MST (Streptococcus pneumoniae [27]): 5.8 days
- MIC (Streptococcus pneumoniae [28]): 0.06 µg/mL (≈ 0.0717 µM)
- Activity (Streptococcus pneumoniae [29]): Active
- log10CFU/ml (Streptococcus pneumoniae [30]): 4.27
- log10CFU/ml (Streptococcus pneumoniae [31]): 3.68
- Concn (Plasma [32]): 3870 ng/mL
- log10CFU/ml (Streptococcus pneumoniae [33]): 2.14
- Activity (Streptococcus pneumoniae [34]): Active
